The values below come from ChEMBL document CHEMBL4396944, “A fluorogenic H2S-triggered prodrug based on thiolysis of the NBD amine” (Bioorg Med Chem Lett, 2019).

The solubility is the dissolved amount per volume that the medium holds. For orientation: MIC means the lowest concentration found to suppress growth.

Data set [1] concerns Escherichia coli. Kind of data set: Antibacterial activity against Escherichia coli BL21(DE3) at lower concentration incubated for 12 hrs by UV-Vis spectrophotometric analysis. It is filed as functional, organism-based. In short, it runs like this: (§1)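 E. coli grown in LB medium with the prodrug added, alone or together with 50 µM Na2S (H2S source) or 5 mM L-Cys. Cultures were incubated for 12 h, at 37 °C where stated, and growth was read as OD600 per sample. Controls: Na2S or L-Cys alone, and 30 nM NBD-SH by-product.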

Data set [2] deals with Escherichia coli. Kind of data set: Antibacterial activity against Escherichia coli BL21(DE3) incubated for 12 hrs by UV-Vis spectrophotometric analysis. The format is functional, organism-based. In short, it runs like this: as §1
Data set [3] in a line: Prodrug activation in pH 7.4 PBS buffer at 5 uM incubated for 30 mins in presence of Cys by fluorescence assay. The note with it: pH 7.4, 0.5 h. The essentials:
(§2)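 Fluorescence of prodrug checked in PBS after exposure to millimolar biothiols, 10 mM GSH or 5 mM Cys.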

The nature of data set [4]: Prodrug activation in pH 7.4 PBS buffer assessed as absorption peak for NBD fluorophore formation at 10 uM in presence of Na2S by UV-Vis spectrophotometric analysis. To be noted: pH 7.4, 10 µM. In short, it runs like this:
(§3)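 Absorption spectra recorded over time for 10 µM prodrug with 200 µM Na2S in 50 mM PBS, pH 7.4; bands followed at 350, 490 and new 530 nm; kinetics followed by intensity at 560 nm.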

The nature of data set [5]: Solubility of compound in 20 mM PBS buffer at pH 7.4 in presence of Na2S by UV-Vis spectrophotometric analysis. It is filed as physicochemical.
Data set [6] in a line: Prodrug activation in pH 7.4 PBS buffer assessed as second order rate constant at 10 uM in presence of Na2S by UV-Vis spectrophotometric analysis. The note with it: pH 7.4, 10 µM.
Data set [7] is described as follows: Prodrug activation in pH 7.4 PBS buffer assessed as ciprofloxacin formation by measuring increase in fluorescence at 5 uM in presence of Na2S at 415 nanometer by fluorescence assay relative to control. To be noted: pH 7.4, 5 µM. In short, it runs like this:
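Prodrug at 5 µM mixed with Na2S (100 µM) in PBS; fluorescence spectra recorded over time, excitation 280 nm. Emission at 415 nm plotted against time and fitted to give k_obs. Repeated at several Na2S concentrations; slope of k_obs versus [Na2S] gives k2.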

Data set [8] in a line: Prodrug activation in pH 7.4 PBS buffer assessed as absorption peak for ciprofloxacin formation at 10 uM in presence of Na2S by UV-Vis spectrophotometric analysis. The note with it: pH 7.4, 10 µM. The essentials:
as §3

Data set [9] concerns Escherichia coli. The data set can be described thus: Antibacterial activity against Escherichia coli BL21(DE3) incubated for 12 hrs in presence of L-Cys by UV-Vis spectrophotometric analysis. It is filed as functional, organism-based. The essentials:
(§4)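 E. coli cultured in LB medium with additions of 30 nM prodrug, 30 nM NBD-SH, 50 µM Na2S, 5 mM L-Cys, or combinations (Na2S or L-Cys plus 30 nM prodrug); incubated 12 h, then bacterial density read as OD600.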

The test system of data set [10] is Escherichia coli. Kind of data set: Antibacterial activity against Escherichia coli BL21(DE3) at 30 nM incubated for 12 hrs by UV-Vis spectrophotometric analysis. The format is functional, organism-based. The essentials:
as §4

Data set [11] relates to Escherichia coli. The data set can be described thus: Antibacterial activity against Escherichia coli BL21(DE3) at >0.2 uM incubated for 12 hrs by UV-Vis spectrophotometric analysis. The format is functional, organism-based.
The subject of data set [12] is Escherichia coli. Kind of data set: Antibacterial activity against Escherichia coli BL21(DE3) incubated for 12 hrs in presence of Na2S by UV-Vis spectrophotometric analysis. The format is functional. The essentials: as §4
Data set [13] can be described thus: Prodrug activation in pH 7.4 PBS buffer assessed as ciprofloxacin formation by measuring increase in fluorescence at 5 uM in presence of Na2S at 415 nanometer by fluorescence assay. To be noted: pH 7.4, 5 µM, TDE = time-dependent effect. The essentials:
(§5)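 Fluorescence spectra over time of 5 µM prodrug with 100 µM Na2S in PBS, excitation 280 nm; emission at 415 nm versus time fitted to give kobs; kobs plotted against Na2S concentration, slope of linear fit gives k2.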

The subject of data set [14] is Escherichia coli. The data set can be described thus: Antibacterial activity against Escherichia coli BL21(DE3) at 30 nM incubated for 12 hrs in presence of GSH by UV-Vis spectrophotometric analysis. The format is functional, organism-based.
Data set [15] in a line: Prodrug activation in pH 7.4 PBS buffer at 5 uM incubated for 30 mins in presence of GSH by fluorescence assay. To be noted: pH 7.4, 0.5 h. In short, it runs like this: as §2
Data set [16] can be described thus: Prodrug activation in pH 7.4 PBS buffer assessed as formation of ciprofloxacin by measuring reaction rate constant at 5 uM in presence of Na2S by fluorescence assay. To be noted: pH 7.4, 5 µM. The essentials:
as §5

A short description of data set [17]: Prodrug activation in pH 7.4 PBS buffer at 5 uM incubated for 30 mins in presence of 50 to 200 uM H2O2 by fluorescence assay. To be noted: pH 7.4, 0.5 h. The essentials:
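Fluorescence of prodrug read in PBS after exposure to a range of H2O2 concentrations up to 200 µM.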

Data set [18] relates to Escherichia coli. The data set can be described thus: Antibacterial activity against Escherichia coli BL21(DE3) at 30 nM incubated for 12 hrs in presence of H2S by UV-Vis spectrophotometric analysis. It is filed as functional, organism-based. In short, it runs like this: as §4

Active and inactive are the calls of the source. The rule behind the calls is not given here.

In the case of `O=[N+]([O-])c1ccc(S)c2nonc12`, the outcome in the data set on Escherichia coli [1] and in the data set with Escherichia coli [2] was inactive.
Turning to `O=C(O)c1cn(C2CC2)c2cc(N3CCN(c4ccc([N+](=O)[O-])c5nonc45)CC3)c(F)cc2c1=O`, the Drug metabolism result was “Metabolite_Notdetected” in [3], “Tde” in data set [13], “Metabolite_Notdetected” in [15] and “Metabolite_Notdetected” in [17]. The Activity in data set [4] is listed as 490 nm; in data set [8], 350 nm. Further, in data set [5], the solubility was 17 µM. Also, in data set [6], the k2 came to 12.9 M⁻¹ s⁻¹. The “fold change (FC)” value in data set [7] is listed as 62. The result with Escherichia coli [9], in the data set with Escherichia coli [11], in the data set with Escherichia coli [1] and in the data set on Escherichia coli [18] was Active. Besides, the result with Escherichia coli [10] and in the data set with Escherichia coli [14] was inactive. For the same compound, the minimum inhibitory concentration (MIC) in the data set with Escherichia coli [12] stood at 0.03 µM. Moreover, the K in data set [16] amounted to 12 M⁻¹ s⁻¹.
